Results taken from ChEMBL document CHEMBL1154900, “Modified phenazines from an Indonesian Streptomyces sp” (2010).
Calls of active or inactive are those of the source. The rule behind the calls is not given here.

What was measured:
Staphylococcus aureus [1] = assay: Antibacterial activity against Staphylococcus aureus at 24 ug/disk by agar diffusion method; assay type: functional
Procedure, shortened: (§1)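 Disk agar diffusion screen. Each sample was loaded per disk at the stated amount, either 14 µg/disk or 24 and 56 µg/disk. All six organisms were tested in one panel: S. aureus, B. subtilis, E. coli, P. aeruginosa, the fungus M. miehei and the yeast C. albicans.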

Bacillus subtilis [2] = assay: Antibacterial activity against Bacillus subtilis at 24 ug/disk by agar diffusion method; assay type: functional, organism-based; procedure, shortened: as §1
Escherichia coli [3] = assay: Antibacterial activity against Escherichia coli at 24 ug/disk by agar diffusion method; assay type: functional, organism-based; procedure, shortened: as §1
Pseudomonas aeruginosa [4] = assay: Antibacterial activity against Pseudomonas aeruginosa at 24 ug/disk by agar diffusion method; assay type: functional, organism-based; procedure, shortened: as §1
Rhizomucor miehei [5] = assay: Antifungal activity against Mucor miehei at 24 ug/disk by agar diffusion method; assay type: functional, organism-based; procedure, shortened: as §1
Candida albicans [6] = assay: Antifungal activity against Candida albicans at 24 ug/disk by agar diffusion method; assay type: functional, organism-based; procedure, shortened: as §1
Staphylococcus aureus [7] = assay: Antibacterial activity against Staphylococcus aureus at 56 ug/disk by agar diffusion method; assay type: functional, organism-based; procedure, shortened: as §1
Bacillus subtilis [8] = assay: Antibacterial activity against Bacillus subtilis at 56 ug/disk by agar diffusion method; assay type: functional, organism-based; procedure, shortened: as §1
Escherichia coli [9] = assay: Antibacterial activity against Escherichia coli at 56 ug/disk by agar diffusion method; assay type: functional, organism-based; procedure, shortened: as §1
Pseudomonas aeruginosa [10] = assay: Antibacterial activity against Pseudomonas aeruginosa at 56 ug/disk by agar diffusion method; assay type: functional, organism-based; procedure, shortened: as §1
Rhizomucor miehei [11] = assay: Antifungal activity against Mucor miehei at 56 ug/disk by agar diffusion method; assay type: functional, organism-based; procedure, shortened: as §1
Candida albicans [12] = assay: Antifungal activity against Candida albicans at 56 ug/disk by agar diffusion method; assay type: functional, organism-based; procedure, shortened: as §1

Structure (SMILES)	zone of inhibition at 24 µg/disc (Staphylococcus aureus [1]; read-out: IZ) [mm]	Activity (Bacillus subtilis [2])	inhibition zone (IZ) (Escherichia coli [3])	Activity (Pseudomonas aeruginosa [4])	Activity (Rhizomucor miehei [5])	Activity (Candida albicans [6])	Activity (Staphylococcus aureus [7])	Activity (Bacillus subtilis [8])	Activity (Escherichia coli [9])	Activity (Pseudomonas aeruginosa [10])	Activity (Rhizomucor miehei [11])	Activity (Candida albicans [12])	Activity (Staphylococcus aureus [1])	Activity (Escherichia coli [3])
CCC(=O)C(C)C(=O)C(C)(Cc1ccc(OC)c2nc3c(C(=O)O)cccc3nc12)C(=O)OC (centres undefined)	14	inactive	inactive	inactive	inactive	inactive	inactive	inactive	inactive	inactive	inactive	inactive	–	–
CCC(=O)C(C)C(=O)C1(C)Cc2ccc(OC)c3c2N(C1=O)c1cccc(C(=O)O)c1N3 (centres undefined)	–	inactive	–	inactive	inactive	inactive	inactive	inactive	inactive	inactive	inactive	inactive	inactive	inactive
